Reference: ChEMBL document CHEMBL1949504, “Synthesis and anti-leishmanial activity of 5-(5-nitrofuran-2-yl)-1,3,4-thiadiazol-2-amines containing N-[(1-benzyl-1H-1,2,3-triazol-4-yl)methyl] moieties” (Eur J Med Chem, 2012)
Active and inactive are the calls of the source. The calls are words filed in the database; no cut-off is given here.

Experiments:
Type in all cases: functional, organism-based
[1] = test system: Leishmania major; assay: Antileishmanial activity against promastigotes of Leishmania major […] by MTT assay
Method in brief: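 Promastigotes of L. major vaccine strain MRHO/IR/75/ER were used. Two or more independent experiments were run in triplicate. IC50 was obtained by linear regression and reported as the mean. Meglumine antimonate served as the standard drug.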

[2] = test system: Leishmania major; assay: Antiamastigote activity against Leishmania major MHOM/1L/80/ER amastigotes infected in mouse primary peritoneal macrophages assessed as decrease in number of intracellular amastigotes per macrophage after 24 hrs using Giemsa staining
Method in brief: (§1)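 Mouse peritoneal macrophages on glass coverslips at 1 × 10^6/well were infected for 2 h with stationary-phase promastigotes in RPMI (2 × 10^6/well, 3 parasites per macrophage). Extracellular parasites were washed off, then compound-containing medium was added for 24 h. Cells were methanol-fixed and Giemsa-stained, with 100 cells counted per well. Two experiment sets were run.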

[3] = test system: Leishmania major; assay: Antiamastigote activity against Leishmania major MHOM/1L/80/ER amastigotes infected in mouse primary peritoneal macrophages assessed as percentage of macrophage infectivity after 24 hrs using Giemsa staining; method in brief: as §1
[4] = test system: Leishmania major; assay: Antiamastigote activity against Leishmania major MHOM/1L/80/ER amastigotes infected in mouse primary peritoneal macrophages assessed as infectivity index after 24 hrs using Giemsa staining
Method in brief: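 Macrophage infection and treatment were as for the amastigote counts: 1 × 10^6 peritoneal macrophages/well, infected 2 h at 3 promastigotes per cell, washed, then drug exposure for 24 h. Giemsa staining after methanol fixation, 100 cells examined per well. Infectivity index = % macrophages with at least one intracellular parasite × mean parasites per infected macrophage. Two experiment sets.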

## O=[N+]([O-])c1ccc(-c2nnc(NCc3cn(Cc4ccc(Cl)cc4)nn3)s2)o1
[1]; Leishmania major
  IC50: 88.8 µM

## O=[N+]([O-])c1ccc(-c2nnc(NCc3cn(Cc4ccccc4F)nn3)s2)o1
[1]; Leishmania major
  IC50: 19 µM
[2]
  Activity: Active
[3]
  Activity: Active
[4]
  Activity: Active

## O=[N+]([O-])c1ccc(-c2nnc(NCc3cn(Cc4ccc(F)cc4)nn3)s2)o1
[1]; Leishmania major
  IC50: 21.4 µM
[2]
  Activity: Active
[3]
  Activity: Active
[4]
  Activity: Active

## Cc1ccc(Cn2cc(CNc3nnc(-c4ccc([N+](=O)[O-])o4)s3)nn2)cc1
[1]; Leishmania major
  IC50: 12.2 µM
[2]
  Activity: Active
[3]
  Activity: Active
[4]
  Activity: Active

## O=[N+]([O-])c1ccc(-c2nnc(NCc3cn(Cc4ccccc4Cl)nn3)s2)o1
[1]; Leishmania major
  IC50: 18.9 µM
[2]
  Activity: Active
[3]
  Activity: Active
[4]
  Activity: Active

## O=[N+]([O-])c1ccc(Cn2cc(CNc3nnc(-c4ccc([N+](=O)[O-])o4)s3)nn2)cc1
[1]; Leishmania major
  IC50: 32.7 µM

## O=[N+]([O-])c1ccc(-c2nnc(NCc3cn(Cc4c(F)cccc4Cl)nn3)s2)o1
[1]; Leishmania major
  IC50: 17.4 µM
[2]
  Activity: Active
[3]
  Activity: Active
[4]
  Activity: Active

## Cc1cccc(Cn2cc(CNc3nnc(-c4ccc([N+](=O)[O-])o4)s3)nn2)c1
[1]; Leishmania major
  IC50: 21.9 µM
[2]
  Activity: Active
[3]
  Activity: Active
[4]
  Activity: Active

## O=[N+]([O-])c1ccc(-c2nnc(NCc3cn(Cc4ccc(Cl)cc4Cl)nn3)s2)o1
[1]; Leishmania major
  IC50: 19.9 µM
[2]
  Activity: Active
[3]
  Activity: Active
[4]
  Activity: Active

## O=[N+]([O-])c1ccc(-c2nnc(NCc3cn(Cc4cccc(Cl)c4)nn3)s2)o1
[1]; Leishmania major
  IC50: 108 µM

## O=[N+]([O-])c1ccc(-c2nnc(NCc3cn(Cc4ccccc4)nn3)s2)o1
[1]; Leishmania major
  IC50: 19.6 µM
[2]
  Activity: Active
[3]
  Activity: Active
[4]
  Activity: Active

## O=[N+]([O-])c1ccc(-c2nnc(NCc3cn(Cc4cccc(Cl)c4Cl)nn3)s2)o1
[1]; Leishmania major
  IC50: 104 µM

## O=[N+]([O-])c1ccc(-c2nnc(NCc3cn(Cc4ccc(Cl)c(Cl)c4)nn3)s2)o1
[1]; Leishmania major
  IC50: 132 µM

## Cc1ccccc1Cn1cc(CNc2nnc(-c3ccc([N+](=O)[O-])o3)s2)nn1
[1]; Leishmania major
  IC50: 25.2 µM

## MEGLUMINE ANTIMONATE
[1]
  IC50: 68300 µM
